Compound activity (PubChem)
PfG6PD inh – PfG6PD (Plasmodium falciparum) enzyme inhibition. PfGluPho enzyme, NADPH resazurin-diaphorase fluorescence. 350,000 compounds, 0.78% hits. inhibition, % at 20 µM. AID 504690;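 active = inhibition reaching at least a set limit at 20 µM in the primary screen, cut at about 59% in these data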;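 note: 0% = DMSO wells with substrate and 100% = DMSO wells lacking glucose-6-phosphate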
M18AAP inhibitor – blocks P. falciparum M18 aspartyl aminopeptidase; inhibition, % at 7.35 µM; 290,000 compounds, 1.2% hits; recombinant PfM18AAP, H-Glu-NHMec fluorogenic cleavage;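 active = inhibition above the campaign mean inhibition over all tested compounds plus 3 SD, cut at about 28% in these data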;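 note: 0% = plate median of test compound wells and 100% = 2 mM ZnCl2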
UBC9 SUMO inh – inhibitors of human SUMOylation (UBC9); P63279; HTRF SUMOylation assay, SAE1/SAE2 + UBC9, in vitro; inhibition, % at 35 µM; 290,000 compounds, 0.36% hits; in the data active = inhibition above about 50%, passing the limit was not always enough
HKDC1 inh – blocks human hexokinase HKDC1 activity | Q2TB90 | recombinant HKDC1, G6PDH/diaphorase resazurin coupled fluorescence | inhibition, % at 20 µM | 340,000 compounds, 0.16% hits | AID 493160;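 active = inhibition above about 35% when tested at 20 µM, limit read from the data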;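 note: plate controls were DMSO wells with enzyme for no effect and DMSO wells lacking enzyme for full effect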
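Test system: Recombinant HKDC1 (HK5) hexokinase enzyme, produced in-house | Input: HKDC1 at 5 µg/mL | Buffer or medium: Tris pH 8.0 buffer with MgCl2, Tween-20, BSA, BME | Schedule: 90 min reaction incubation at room temperature, dark | Technique: Resazurin-to-resorufin fluorescence via G6PDH and diaphorase coupling, 525/613 nm | Controls: DMSO wells with and without enzyme mix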
A3A deaminase – blocks human APOBEC3A ssDNA deamination; 330,000 compounds, 0.41% hits; recombinant A3A, FAM/TAMRA ssDNA deamination fluorescence; inhibition, % at 20 µM;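 active = at least 40% inhibition at 20 µM here, with at most 30% in a related deaminase screen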;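 note: plate controls were A3A with DMSO for no effect and wells lacking A3A enzyme for full effect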
APOBEC3G inh – inhibitors of human APOBEC3G DNA deaminase; Q9HC16; recombinant A3G, ssDNA deamination FAM/TAMRA fluorescence; inhibition, % at 20 µM; 330,000 compounds, 0.28% hits; AID 493012;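 active = inhibition of at least 40% at 20 µM, with no more than 30% in the related APOBEC3A deaminase screen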;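 note: plate controls were DMSO wells with A3G for no effect and wells lacking A3G enzyme for full effect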
Target sequence (Q9HC16 whole entry, looked up): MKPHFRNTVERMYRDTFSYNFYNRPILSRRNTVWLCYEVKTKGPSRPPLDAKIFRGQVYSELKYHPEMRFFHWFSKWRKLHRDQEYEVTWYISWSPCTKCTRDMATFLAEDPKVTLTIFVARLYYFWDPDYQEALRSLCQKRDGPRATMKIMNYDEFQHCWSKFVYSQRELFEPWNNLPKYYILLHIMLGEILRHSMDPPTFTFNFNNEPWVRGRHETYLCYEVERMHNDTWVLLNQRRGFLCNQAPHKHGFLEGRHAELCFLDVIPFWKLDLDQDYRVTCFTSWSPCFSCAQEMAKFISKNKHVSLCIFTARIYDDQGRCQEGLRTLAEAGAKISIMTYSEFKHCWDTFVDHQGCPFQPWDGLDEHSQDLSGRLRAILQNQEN
PfG6PD confirm – confirmation of Plasmodium falciparum G6PD inhibitors | recombinant PfGluPho, NADPH-diaphorase-resazurin fluorescence | shares compounds with PfG6PD inh | 2,400 compounds, 34% hits | inhibition, % at 20 µM;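 active = inhibition of at least 50% at 20 µM in any single replicate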;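 note: 0% = DMSO with substrate and 100% = DMSO lacking glucose-6-phosphate substrate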
Diaph ctr 10uM – counter-screen for P. falciparum G6PD inhibitors: diaphorase inhibitors, oxidizers; diaphorase-coupled resazurin reduction, fluorescence, NADPH 10 uM; AID 504862; shares compounds with PfG6PD inh; inhibition, % at 20 µM; 820 compounds, 39% hits;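 active = average inhibition reaching 50% or more with the compound at 20 µM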;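 note: resorufin red fluorescence formed as diaphorase reduces resazurin using NADPH; 0% = DMSO with enzyme and 100% = DMSO without enzyme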
Diaph ctr 30uM – inhibits diaphorase or oxidizes, flagging false PfG6PD hits; shares compounds with PfG6PD inh; 820 compounds, 29% hits; inhibition, % at 20 µM; Diaphorase/resazurin coupled assay, resorufin fluorescence, 30 uM NADPH;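 active = inhibition averaging 50% or more, tested at 20 µM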;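 note: 0% = DMSO with enzyme and 100% = DMSO wells lacking diaphorase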
* marks the source's active call; other numbers are inactive results. Hits are enriched below; roughly 2.4% of the tested compounds scored in any of these assays.

For O=S1(=O)NC(C2CC2c2ccccc2)CCO1 (stereo unspecified) the results were PfG6PD inh 11, M18AAP inhibitor -2, UBC9 SUMO inh 9, HKDC1 inh -9, A3A deaminase -1 and APOBEC3G inh -5.
Clc1ccc(-c2cn3cc(Cl)ccc3n2)cc1 was read as PfG6PD inh 72*, M18AAP inhibitor -5, UBC9 SUMO inh -12, HKDC1 inh 0, A3A deaminase -3, APOBEC3G inh -7 and PfG6PD confirm 34.
Screening O=C1SC(SC(=Nc2ccccc2)Nc2ccccc2)C(=O)N1c1ccccc1 (stereo unspecified) returned PfG6PD inh 60*, M18AAP inhibitor 4, UBC9 SUMO inh -8, HKDC1 inh -8, A3A deaminase 0, APOBEC3G inh -3 and PfG6PD confirm 19.
COc1ccc(N2C(=O)CC(Sc3n[nH]c(-c4cccc(C)c4)n3)C2=O)cc1 (stereo unspecified) was read as PfG6PD inh 6, M18AAP inhibitor -36, UBC9 SUMO inh 4, HKDC1 inh -3, A3A deaminase -4 and APOBEC3G inh 34.
CCN(CC)C(=S)SSC(=S)N(CC)CC was read as PfG6PD inh 66*, M18AAP inhibitor 36*, UBC9 SUMO inh -33, HKDC1 inh -19, A3A deaminase -1, APOBEC3G inh 7, PfG6PD confirm 49*, Diaph ctr 10uM -22 and Diaph ctr 30uM -11.
`CCOC(=O)C1CCCN(C(=O)Cn2nc(C)c3c(C)n(-c4ccccc4)nc3c2=O)C1` (stereo unspecified) gave PfG6PD inh -11, M18AAP inhibitor 0, UBC9 SUMO inh 9, HKDC1 inh 2, A3A deaminase -3 and APOBEC3G inh -1.
